Laboratory results as given in ChEMBL document CHEMBL5346890, “Elevated labile iron in castration-resistant prostate cancer is targetable with ferrous iron-activatable antiandrogen therapy” (Eur J Med Chem, 2023).
Activity calls are given as the source filed them. The rule behind the calls is not given here.

Legend:
PC-3 = experiment: Antiproliferative activity against androgen receptor negative human PC-3 cells assessed as reduction in cell growth at 5 uM measured upto 6 days by CellTiter-Glo assay; type: functional, cell-based; settings: time <= 6.0 day
Method in brief: (§1)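 Cells were seeded at 20,000/well, four replicates per condition, in complete medium with 0.1% DMSO. Compound was added 24 h after seeding at a single concentration of 5 μM (0.2% final DMSO). Viability was read by CellTiter-Glo luminescence (10 min, room temperature, in HBSS) at timepoints up to 144 h (6 days).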

[1] = Cmax in NSG mouse at 10 mg/kg, ip; type: ADME, organism-based; design: dose 10 mg/kg, route ip; settings: in vivo
Method in brief: (§2)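 Healthy NSG mice got a single 10 mg/kg intraperitoneal dose. Plasma concentrations of conjugate and released payload were measured over time, with n = 9 or n = 6 mice depending on conjugate. Tmax, Cmax and AUClast (hr•ng/mL) were derived from the plasma profiles.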

LNCaP [2] = experiment: Reduction in KLK2 gene expression in human LNCaP cells at 5 uM incubated for 48 hrs by qRT-PCR analysis; type: functional, cell-based
Method in brief: (§3)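 Cells were plated in triplicate per condition; drug (0.1% final DMSO) was added after 24 h and left for 48 h. RNA was extracted and 2 μg reverse-transcribed. cDNA was diluted 1:50 and amplified by qPCR with 400 nM primers.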

LNCaP [3] = experiment: Reduction in KLK3 gene expression in human LNCaP cells at 5 uM incubated for 48 hrs by qRT-PCR analysis; type: functional, cell-based; method in brief: as §3
[4] = AUClast in NSG mouse at 10 mg/kg, ip; type: ADME, organism-based; design: dose 10 mg/kg, route ip; settings: in vivo; method in brief: as §2
[5] = Tmax in NSG mouse at 10 mg/kg, ip; type: ADME, organism-based; settings: in vivo; method in brief: as §2
[6] = Drug concentration in NSG mouse brain at 10 mg/kg, ip measured after 2 hrs; type: ADME, organism-based; settings: read-out: Drug uptake
Method in brief: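 Healthy NSG mice were given a single 10 mg/kg intraperitoneal injection. Brains were collected at set timepoints, including 2 h post-dose. Both the intact conjugate and its released antiandrogen payload were measured in brain tissue, with concentrations expressed as ng/g.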

[7] = Metabolic stability in mouse liver microsomes assessed as intrinsic clearance measured upto 60 mins in presence of NADPH by LC/MS/MS analysis; type: ADME, Microsome; settings: 1 h
[8] = Metabolic stability in mouse liver microsomes assessed as half life measured upto 60 mins in presence of NADPH by LC/MS/MS analysis; type: ADME, Microsome; settings: 1 h
[9] = Kinetic solubility of compound at pH 7.4 by shake flask assay; type: physicochemical; settings: buffer
Method in brief: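 Kinetic solubility of DMSO solutions in phosphate-buffered saline, pH 7.4, by automated miniaturized shake-flask method. Quantitation was by chemiluminescent nitrogen detection.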

LNCaP/AR [10] = experiment: Antiproliferative activity against human LNCaP/AR cells assessed as reduction in cell growth at 5 uM measured upto 6 days by CellTiter-Glo assay; type: functional, cell-based; settings: time <= 6.0 day
LNCaP C4-2B = experiment: Antiproliferative activity against androgen receptor positive human LNCaP C4-2B cells assessed as reduction in cell growth at 5 uM measured upto 6 days by CellTiter-Glo assay; type: functional, cell-based; settings: time <= 6.0 day; method in brief: as §1
LNCaP/AR [11] = experiment: Antiproliferative activity against human LNCaP/AR cells assessed as reduction in cell growth measured after 3 days by CellTiter-Glo assay; type: functional, cell-based; settings: dose 0.1-25 µM, time 3.0 day
Method in brief: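 LNCaP-AR cells (AR-overexpressing) were seeded at 20,000/well, four replicates, in 0.1% DMSO complete medium. Drug was added 24 h later across 0.1–25 μM (0.2% final DMSO) for three days. Viability was measured by CellTiter-Glo luminescence after 10 min at room temperature.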

[12] = Metabolic stability in human liver microsomes assessed as half life measured upto 60 mins in presence of NADPH by LC/MS/MS analysis; type: ADME, Microsome; settings: 1 h
Method in brief: (§4)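 Human liver microsomes at 0.5 mg/mL protein with 1 mM NADPH, sampled at 0, 15, 30 and 60 min, N = 1. Parent disappearance was followed by LC/MS/MS with verapamil as control. CLint = ln(2)*1000/T1/2/protein concentration (mg/mL).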

[13] = Metabolic stability in human liver microsomes assessed as intrinsic clearance measured upto 60 mins in presence of NADPH by LC/MS/MS analysis; type: ADME, Microsome; settings: 1 h; method in brief: as §4

concentration at 2 h [6] [ng/g]	SMILES	Activity (PC-3)	Cmax [1] [ng/mL]	Activity (LNCaP [2])	Activity (LNCaP [3])	AUC(0-t) [4] [µg·h/mL]	Tmax [5] [min]	CLH [7] [µL/min/mg]	t1/2 [8] [min]	Kinetic_solubility [9] [µM]	Activity (LNCaP/AR [10])	Activity (LNCaP C4-2B)	Activity (LNCaP/AR [11])	t1/2 [12] [min]	CLH [13] [µL/min/mg]
	N#Cc1ncc(N2C(=O)C3(CCC3)N(c3ccc(OC4CCNCC4)nc3)C2=S)cc1C(F)(F)F	inactive													
808	CNC(=O)c1ccc(N2C(=S)N(c3cnc(C#N)c(C(F)(F)F)c3)C(=O)C23CCC3)cc1F [APALUTAMIDE]	inactive	4330	Active	Active	4490	240								
	N#Cc1ncc(N2C(=O)C3(CCC3)N(c3ccc(OC4CCN(C(=O)O[C@H]5CCC[C@@]6(C5)OOC5(O6)C6CC7CC(C6)CC5C7)CC4)nc3)C2=S)cc1C(F)(F)F (some centres undefined)							40.2	34.5						
	N#Cc1ncc(N2C(=O)C3(CCC3)N(c3ccc(OC4CCN(C(=O)O[C@@H]5CCC[C@]6(C5)OOC5(O6)C6CC7CC(C6)CC5C7)CC4)nc3)C2=S)cc1C(F)(F)F (some centres undefined)	inactive	641	Active	Active	158	30	28.8	48.2	< 0.4	Active	Active			
	CN(CCN(C)C(=O)O[C@@H]1CCC[C@]2(C1)OOC1(O2)C2CC3CC(C2)CC1C3)C(=O)Oc1ccc(N2C(=S)N(c3ccc(C#N)c(C(F)(F)F)c3)C(=O)C23CCC3)cc1 (some centres undefined)	inactive	346	Active	Active	81.1	30			2.3	Active	Active	Dose-Dependent Effect	53.4	25.9
	N#Cc1ccc(N2C(=O)C3(CCC3)N(c3ccc(O)cc3)C2=S)cc1C(F)(F)F	inactive													
